In the library only some 2.4% were active in any assay of this set; here they are far more common.
SIAE primary – inhibitors of human sialic acid acetylesterase SIAE | AID 1053197 | SIAE FP-Rh probe binding, fluorescence polarization | inhibition, % at 9.66 µM | hit rate 0.69% among 370,000;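 active means inhibition above a cutoff: mean of compounds within the control limits plus 3 SD of those, cut at about 17% in these data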;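 further: 0% = plate median of compound wells and 100% = probe without SIAE protein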
PRMT1 FP inh – blocks human protein arginine methyltransferase 1. hit rate 1.3% among 370,000. AID 652257. recombinant PRMT1, activity-based probe fluorescence polarization. inhibition, % at 2.79 µM;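 active means inhibition above about 21% made by adding two undisclosed values, limit read from the data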
mABHD4 FP – ABHD4 (mouse) inhibition, primary FP screen; AID 720543; hit rate 0.54% among 370,000; purified mABHD4, FP-Rh probe fluorescence polarization; inhibition, % at 8.92 µM;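 active means inhibition exceeding the mean over every tested compound plus 3 SD, cut at about 30% in these data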;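 further: 0% = plate median of compound wells and 100% = S159A mutant with DMSO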
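system = mouse ABHD4 enzyme, wild type | medium = HEPES pH 7.0, NaCl, Pluronic buffer | also added = FP-Rh probe | incubation = Enzyme–compound pre-incubation 45 min, then probe 60 min, both 25 °C | technique = fluorescence polarization, excitation 525 nm, emission 598 nm, BODIPY TMR filters | controls = S159A mutant high control, sample median low control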
JMJD2C inh – blocks human GASC-1 demethylase activity | Q9H3R0 | GST-JMJD2C(1-420) H3K9me3 demethylation, DELFIA europium | inhibition, % at 2.35 µM | hit rate 0.069% among 330,000 | AID 2099;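 active means more than half of a compound's replicate wells show inhibition beyond 50%, single wells judged on their own value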;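 further: signal counts dimethyl H3K9 product captured on neutravidin plate; 0% = median of DMSO wells and 100% = 0.3 times that DMSO median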
HTRA1 inh – inhibitors of human serine peptidase HTRA1. hit rate 0.5% among 340,000. recombinant HTRA1, FP-rhodamine activity-based probe, fluorescence polarization. inhibition, % at 5.96 µM. Q92743. AID 504803; in the data active means inhibition above about 36%;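 further: 0% = enzyme with DMSO and 100% = wells lacking enzyme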
Target sequence (Q92743 whole entry, looked up): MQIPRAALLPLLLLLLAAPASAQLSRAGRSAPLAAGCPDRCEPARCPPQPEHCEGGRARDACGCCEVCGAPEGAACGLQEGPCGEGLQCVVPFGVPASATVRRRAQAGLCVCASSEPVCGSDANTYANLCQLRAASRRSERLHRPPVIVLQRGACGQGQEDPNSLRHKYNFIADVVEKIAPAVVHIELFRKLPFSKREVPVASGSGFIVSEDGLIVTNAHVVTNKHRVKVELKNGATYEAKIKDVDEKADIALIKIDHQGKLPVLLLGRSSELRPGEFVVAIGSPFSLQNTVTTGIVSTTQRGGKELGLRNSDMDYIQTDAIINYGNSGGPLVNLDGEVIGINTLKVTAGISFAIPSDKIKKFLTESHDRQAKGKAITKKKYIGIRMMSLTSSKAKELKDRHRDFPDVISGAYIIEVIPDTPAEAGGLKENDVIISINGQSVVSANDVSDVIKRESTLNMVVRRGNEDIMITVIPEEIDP
mABHD4 conf – ABHD4 (mouse) inhibition, FP confirmation. inhibition, % at 8.92 µM. AID 720658. shares compounds with mABHD4 FP. hit rate 55% among 1,800. purified mABHD4, FP-Rh probe fluorescence polarization;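 active means mean inhibition across replicates above the hit cutoff set in the primary screen, cut at about 30% in these data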;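 further: 0% = wild-type ABHD4 with DMSO and 100% = catalytically dead S159A mutant with DMSO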
SIAE inh conf – human SIAE inhibition, confirmation | shares compounds with SIAE primary | SIAE FP-Rh activity-based probe, fluorescence polarization | inhibition, % at 9.66 µM | hit rate 13% among 2,300;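 active means mean inhibition of the replicates above the hit cutoff set in the primary screen, cut at about 17% in these data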;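 further: 0% = SIAE with DMSO and probe and 100% = probe without SIAE; inhibitors lower polarization as more probe stays unbound to SIAE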
Starred values were filed as active, the others as inactive; . = no result given.

SMILES	SIAE primary	PRMT1 FP inh	mABHD4 FP	JMJD2C inh	HTRA1 inh	mABHD4 conf	SIAE inh conf
CCC[C@H](CN[C@@H](CNC)[C@H](C)CC)NCCc1cc(C(F)(F)F)cc(C(F)(F)F)c1	9.3	-2.0	27.0	-6.7	4.2	.	.
O=C(CN1C(=O)NC2(CCCCCC2)C1=O)Nc1ccc(OC(F)(F)F)cc1	-3.7	-2.6	-8.8	.	-9.2	.	.
COc1ccccc1NC(=O)Nc1ccc(NC(=O)c2ccccc2O)cc1	51.0*	-1.6	-15.8	-15.3	-11.6	.	26.1*
COc1cccc(/C=N/NC(=O)c2cc3c(OC)ccc(OC)c3[nH]2)c1O	33.9*	1.6	36.6*	-17.8	25.3	62.4*	9.3
COc1cccc(N2CCN(C(=O)COc3cc(=O)n(C)c4ccccc34)CC2)c1	-3.9	0.5	-5.8	.	.	.	.
COc1cc(NCCCCC(C)N)c2nccc(C)c2c1 (stereo unspecified)	8.8	3.2	19.0	.	15.5	.	.
CSc1ncnc2c1ncn2CCCNCCCN1CCCC1=O	5.2	-6.0	-3.1	.	2.7	.	.
Nc1nc(=S)c2[nH]c(=S)[nH]c2[nH]1	5.2	14.0	3.0	.	4.7	.	.
O=C(OCCCCSc1nnc(-c2cccc3ccccc23)o1)c1ccc(F)cc1	-3.3	-1.9	-5.1	.	.	.	.
Cc1cc2ccccc2n1CCNC(=O)c1ccc(S(=O)(=O)N2CCCCC2)cc1	37.4*	2.6	57.8*	3.6	27.1	192.9*	-2.8
Cc1ccc(S(=O)(=O)/N=C2/C=C(Sc3ncn[nH]3)C(=O)c3ccccc32)cc1	.	.	.	18.4	21.6	.	.
CCOC(=O)c1ccc(N2C(=O)CC(NC3CCN(C(=O)c4ccc(F)cc4)CC3)C2=O)cc1 (stereo unspecified)	-1.0	1.9	-2.3	8.7	2.8	.	.
Cn1c(=O)c2c(-c3ccccc3)n(-c3ccc(N)cc3)cc2n(C)c1=O	22.1*	17.5	57.5*	.	.	26.0	12.7
c1ccc(-c2ccc3c(c2)NCCN3)cc1	17.4*	-1.7	13.1	-40.4	15.6	.	2.9
CN(C(=S)NC(=O)C12CC3CC(CC(C3)C1)C2)c1ccc(O)cc1	18.5*	26.4*	41.1*	0.9	10.9	15.1	0.8
COc1cc2ccc(=O)oc2c(O[C@@H]2O[C@H](CO)[C@@H](O)[C@H](O)[C@H]2O)c1O	9.2	-0.4	2.6	-1.2	3.3	.	.
Cn1c(CNc2ccccc2O)nc2ccccc21	19.4*	0.5	31.2*	34.7	18.9	9.7	10.4
Cc1[nH]c(C)c(S(=O)(=O)NCc2ccc(F)cc2)c1C(=O)N1CCCCC1	-2.7	-2.6	-1.1	-1.3	-5.6	.	.
Brc1ccc(-c2ccc(/C=N/Nc3nc4ccccc4[nH]3)o2)cc1	19.2*	4.0	32.5*	-5.7	9.9	59.4*	33.8*
COc1ccc(NC(=S)NNc2ccc([N+](=O)[O-])cc2S(=O)(=O)Nc2ccc(C)cc2C)cc1	47.3*	23.9*	39.0*	-3.8	5.2	38.0*	-5.3
Nc1[nH]c(C(=O)c2ccc(Br)cc2)c(-c2ccc(Cl)cc2[N+](=O)[O-])c1C(=O)NCCc1c[nH]c2ccccc12	20.2*	1.8	39.8*	.	.	28.6	5.1
O=C(NC(=S)Nc1cccc2c(O)cccc12)c1ccco1	17.2*	6.0	30.1*	-13.1	3.3	3.8	1.6
O=C(NNc1c2ccccc2nc2ccccc12)c1ccc(O)cc1O	27.7*	4.5	34.9*	6.8	26.1	61.5*	10.2
CCNC(=S)NNC(=O)c1ccccn1	-4.3	0.3	53.8*	9.5	6.6	55.5*	.
Oc1cccc(/C=N/Nc2cccc3cccnc23)c1	6.7	8.9	19.9	-41.7	17.6	.	.
SMILES	SIAE primary	PRMT1 FP inh	mABHD4 FP	JMJD2C inh	HTRA1 inh	mABHD4 conf	SIAE inh conf
COc1cccc(-c2oc3c(c2C#CC2(N)CCCCC2)C(O)CCC3)c1 (stereo unspecified)	0.8	-7.0	7.1	.	.	.	.
CN(CCc1ccccn1)C(=O)c1cc2ccccn2n1	-3.1	-0.3	0.4	.	.	.	.
Oc1csc(Cc2nc(-c3ccc4ccccc4c3)cs2)n1	-9.4	3.5	27.2	6.5	10.3	.	.
Cc1cccc(CN2CCN(C3CN(Cc4ccc(F)cc4)S(=O)(=O)C3)CC2)c1 (stereo unspecified)	3.7	-3.1	6.2	.	.	.	.
c1ccc(-n2c(SCc3cccc4ccccc34)nnc2-c2ccccn2)cc1	0.8	-2.6	-2.1	.	.	.	.
COC(=O)c1cc(-c2ccc(F)cc2OCc2ccccc2)c(=O)n2c1CCC2	7.0	-6.2	-7.7	.	.	.	.
[O-][n+]1c2c(c3c4non(O)c4ccc31)CCCC2	31.4*	1.0	35.4*	-4.6	20.0	26.6	28.4*
C#CCCN([C@H](C(=O)OC)C(C)CC)S(=O)(=O)c1ccccc1Br (stereo partly specified)	-3.9	-0.9	-10.8	.	.	.	.
CCCC(C)NC(=O)CC1Oc2ccccc2NC1=O (stereo unspecified)	0.8	3.8	-3.1	.	.	.	.
Fc1ccc(C2Nc3cccc4cccc(c34)N2)cc1	19.4*	8.7	9.0	-3.5	11.8	.	10.1
O=c1c(O)c(-c2ccc(O)c(O)c2)oc2cc(O)cc(O)c12	18.4*	14.6	33.9*	-52.1	21.4	32.9*	3.9
COc1ccc([C@H]2OC(=O)C[C@@H]2C(=O)N2CCN(c3ccccc3F)CC2)cc1OC	0.3	1.7	1.9	.	.	.	.
C(=C\c1ccccc1)/C=N/Nc1nc2ccccc2[nH]1	22.4*	-0.9	31.9*	9.3	31.8	33.3*	18.2*
O=C1NC(=O)C(c2ccccc2[N+](=O)[O-])=C1Nc1ccc(O)c(Cl)c1	18.9*	14.3	42.6*	1.6	26.8	2.6	-0.6
N#C/C(=C\c1ccc(O)c(O)c1)C(=O)N1CCCC1	11.3	6.0	21.6	2.6	9.7	.	.
COc1ccc(C(=O)c2[nH]c(N)c(C(=O)NCCc3c[nH]c4ccccc34)c2-c2ccc(Cl)c(F)c2)cc1	20.6*	3.5	34.5*	.	.	36.7*	8.6
O=[N+]([O-])c1cc(/C=N/Nc2nc3ccccc3[nH]2)c(O)cc1O	22.7*	0.7	49.3*	48.9	.	72.0*	21.6*
CC(C)N1C(=O)CC(Nc2ccc(N3CCOCC3)cc2)C1=O (stereo unspecified)	20.7*	11.0	32.6*	-3.2	10.3	42.5*	3.0
O=C1CCCC/C1=C\Nc1ccc(O)cc1	21.7*	26.3*	54.4*	27.6	17.3	12.8	4.0
Cc1nn(-c2ccccc2)c2c1C(c1ccncc1)C(C#N)=C(N)O2 (stereo unspecified)	7.9	1.0	10.6	23.8	3.9	.	.
COC(=O)[C@H]1C[C@@]2(N3CCCCC3)c3ccccc3N[C@H]2N1S(=O)(=O)c1ccc(C)cc1	0.1	-0.2	-0.2	.	.	.	.
